Calls of active or inactive are those of the source. The rule behind the calls is not given here.
How the values were obtained:
[1] = system: Mus musculus; assay: Anticonvulsant activity in intraperitoneally dosed Swiss albino mouse assessed as reduction in clonic seizures after 4 hrs by subcutaneous pentylenetetrazole seizure test; type: functional
Outline: (§1)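 Adult male Swiss albino mice; test agents given i.p. at 30, 100 and 300 mg/kg, with animals examined 0.5 h and 4.0 h after injection. Value is the minimal dose protecting half or more of the mice; a dash means no activity at 300 mg/kg.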

[2] = system: Mus musculus; assay: Anticonvulsant activity in intraperitoneally dosed Swiss albino mouse assessed as reduction in electrical stimulus-induced seizures after 0.5 hrs by maximal electroshock seizure test; type: functional; outline: as §1
[3] = system: Mus musculus; assay: Anticonvulsant activity in Swiss albino mouse assessed as reduction in electrical stimulus-induced seizures at 300 mg/kg, ip after 4 hrs by maximal electroshock seizure test; type: functional, organism-based; parameters: dose 300 mg/kg; outline: as §1
[4] = system: Mus musculus; assay: Neurological toxicity in Swiss albino mouse assessed as motor impairment at 300 mg/kg, ip after 4 hrs by rotarod test; type: organism-based; parameters: dose 300 mg/kg, route intraperitoneal; conditions: in vivo
Outline: (§2)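 Adult male Swiss albino mice dosed i.p. at 30, 100 and 300 mg/kg, examined at 0.5 h and 4.0 h. Neurotoxicity is scored as failure to hold onto the rotating rod, with three successive trials. Value is the minimal dose active in half or more of the mice.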

[5] = system: Mus musculus; assay: Anticonvulsant activity in Swiss albino mouse assessed as reduction in clonic seizures at 300 mg/kg, ip after 0.5 hrs by subcutaneous pentylenetetrazole seizure test; type: functional, organism-based; parameters: dose 300 mg/kg; outline: as §1
[6] = system: Mus musculus; assay: Neurological toxicity in Swiss albino mouse assessed as motor impairment at 300 mg/kg, ip after 0.5 hrs by rotarod test; type: organism-based; parameters: dose 300 mg/kg, route intraperitoneal; conditions: in vivo; outline: as §2
[7] = system: Mus musculus; assay: Anticonvulsant activity in Swiss albino mouse assessed as reduction in clonic seizures at 300 mg/kg, ip after 4 hrs by subcutaneous pentylenetetrazole seizure test; type: functional, organism-based; parameters: dose 300 mg/kg; outline: as §1
[8] = system: Mus musculus; assay: Toxicity in Swiss albino mouse assessed as induction of death following tonic extension at 300 mg/kg, ip after 0.5 hrs during maximal electroshock seizure test; type: organism-based; parameters: dose 300 mg/kg, route intraperitoneal; conditions: in vivo
[9] = system: Mus musculus; assay: Anticonvulsant activity in intraperitoneally dosed Swiss albino mouse assessed as reduction in electrical stimulus-induced seizures after 4 hrs by maximal electroshock seizure test; type: functional; outline: as §1
[10] = Neurological toxicity in intraperitoneally dosed Swiss albino mouse assessed as motor impairment after 4 hrs by rotarod test; type: organism-based; conditions: in vivo, ip, read-out: MTD50
[11] = Neurological toxicity in intraperitoneally dosed Swiss albino mouse assessed as motor impairment after 0.5 hrs by rotarod test; type: organism-based; conditions: in vivo, ip, read-out: MTD50
[12] = system: Mus musculus; assay: Toxicity in Swiss albino mouse assessed as induction of myoclonic jerks at 100 mg/kg, ip after 0.5 hrs during subcutaneous pentylenetetrazole seizure test; type: organism-based; parameters: dose 100 mg/kg
[13] = system: Mus musculus; assay: Anticonvulsant activity in intraperitoneally dosed Swiss albino mouse assessed as reduction in clonic seizures after 0.5 hrs by subcutaneous pentylenetetrazole seizure test; type: functional; outline: as §1
[14] = system: Mus musculus; assay: Anticonvulsant activity in Swiss albino mouse assessed as reduction in electrical stimulus-induced seizures at 300 mg/kg, ip after 0.5 hrs by maximal electroshock seizure test; type: functional, organism-based; parameters: dose 300 mg/kg; outline: as §1
[15] = system: Mus musculus; assay: Toxicity in Swiss albino mouse assessed as induction of myoclonic jerks at 100 mg/kg, ip after 4 hrs during subcutaneous pentylenetetrazole seizure test; type: organism-based; parameters: dose 100 mg/kg
[16] = system: Mus musculus; assay: Toxicity in Swiss albino mouse assessed as induction of sedation at 300 mg/kg, ip after 0.5 hrs during subcutaneous pentylenetetrazole seizure test; type: organism-based; parameters: dose 300 mg/kg
[17] = system: Mus musculus; assay: Toxicity in Swiss albino mouse assessed as induction of sedation at 100 mg/kg, ip after 0.5 hrs during maximal electroshock seizure test; type: organism-based; parameters: dose 100 mg/kg, route intraperitoneal; conditions: in vivo

SMILES	MED50 [1] [mg/kg]	MED50 [2] [mg/kg]	Activity [3]	Activity [4]	Activity [5]	Activity [6]	Activity [7]	Activity [8]	MED50 [9] [mg/kg]	TD50 at 4 h [10] [mg/kg]	TD50 at 0.5 h [11] [mg/kg]	Activity [12]	MED50 [13] [mg/kg]	Activity [14]	Activity [15]	Activity [16]	Activity [17]
CCOC(=O)Nc1ccc(N2CCN(c3ccc(OC)cc3)CC2)cc1	100	100	inactive	Non-toxic	inactive	Non-toxic	–	–	–	–	–	–	–	–	–	–	–
CCOC(=O)Nc1ccc(N2CCN(c3ncccn3)CC2)cc1	–	100	–	Non-toxic	inactive	Non-toxic	inactive	Toxic	300	–	–	–	–	–	–	–	–
CCOC(=O)Nc1ccc(N2CCN(c3ccc(C)cc3)CC2)cc1	–	30	–	–	–	–	inactive	–	100	100	100	Toxic	100	–	–	–	–
CCOC(=O)Nc1ccc(N2CCN(CC)CC2)cc1	–	–	inactive	Non-toxic	inactive	Non-toxic	inactive	–	–	–	–	–	–	inactive	–	–	–
CCOC(=O)Nc1ccc(N2CCN(C(c3ccc(F)cc3)c3ccc(F)cc3)CC2)cc1	100	–	–	Non-toxic	inactive	Non-toxic	–	–	300	–	–	–	–	inactive	Toxic	–	–
CCOC(=O)Nc1ccc(N2CCN(c3ccccc3)CC2)cc1	300	30	–	Non-toxic	–	Non-toxic	–	–	300	–	–	–	300	–	–	–	–
CCOC(=O)Nc1ccc(N2CCN(C(=O)c3ccccc3)CC2)cc1	300	–	–	–	inactive	–	–	–	100	300	300	–	–	inactive	–	–	–
NC(=O)N1c2ccccc2C=Cc2ccccc21 [CARBAMAZEPINE]	300	30	–	–	–	–	–	–	100	300	100	–	100	–	–	–	–
CCCC(CCC)C(=O)O [VALPROIC ACID]	300	–	inactive	Non-toxic	inactive	Non-toxic	–	–	–	–	–	–	–	inactive	–	–	–
CCOC(=O)Nc1ccc(N2CCN(c3ccc(C(F)(F)F)cc3)CC2)cc1	–	100	inactive	–	–	–	inactive	–	–	–	–	–	300	–	–	Toxic	Toxic
CCOC(=O)Nc1ccc(N2CCN(C)CC2)cc1	–	–	inactive	Non-toxic	inactive	Non-toxic	inactive	–	–	–	–	–	–	inactive	–	–	–

— ChEMBL document CHEMBL3396946, “Design, synthesis and pharmacological evaluation of N-[4-(4-(alkyl/aryl/heteroaryl)-piperazin-1-yl)-phenyl]-carbamic acid ethyl ester derivatives as novel anticonvulsant agents” (Bioorg Med Chem Lett, 2015)
